Laboratory results: ChEMBL document CHEMBL3399918, “In vitro radical scavenging and cytotoxic activities of novel hybrid selenocarbamates” (Bioorg Med Chem, 2015)

Legend:
[1] = Cytotoxicity against human PC3 cells after 72 hrs by MTT assay; format: functional; settings: PC-3, 72 h
Method in brief: (§1)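 CCRF-CEM, HT-29, PC-3 and HTB-54 cells grown in RPMI 1640 with 10% foetal calf serum, 2 mM L-glutamine, penicillin/streptomycin, 10 mM HEPES (pH 7.4). Five concentrations, 0.01–100 μM, 72 h at 37 °C, 5% CO2; MTT read-out. GI50, TGI and LC50 versus untreated controls; at least 3 independent experiments in quadruplicate.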

[2] = Cytotoxicity against human 184B5 cells after 72 hrs by MTT assay; format: cell-based; settings: for GI50 at 72 h: 184B5 cells; for LC50 / TGI: 184b5, 72 h
Method in brief: (§2)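 Non-malignant lines: 184B5 (normal breast) in Hams F-12/DMEM (50:50) with published supplements; BEAS-2B (bronchial epithelium) in Hams F-12/DMEM (50:50) with 10% foetal calf serum, 2 mM L-glutamine, penicillin/streptomycin. Compounds at five concentrations, 0.01–100 μM, 72 h, 37 °C, 5% CO2; MTT read-out. GI50, TGI, LC50 relative to untreated controls; ≥3 independent experiments in quadruplicate.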

[3] = Antioxidant activity assessed as ABTS radical scavenging activity by measuring Trolox equivalent antioxidant capacity after 6 mins; format: physicochemical; settings: 0.1 h
Method in brief: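 ABTS dissolved in deionized water at 1 mg/mL, oxidised to radical cation with potassium persulfate (2.45 mM final), kept overnight at room temperature in dark, then diluted with 50% ethanol to A741 = 0.700 ± 0.02. Compound (1 mg/mL ethanol stock) added 1:10 (0.1 mg/mL); A741 decrease read after 6 min against 50% ethanol blank. Trolox positive control; quadruplicate; TEAC from calibration curve.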

[4] = Antioxidant activity assessed as ABTS radical scavenging activity at 0.1 mg/ml after 6 mins; format: physicochemical; settings: 0.1 h
Method in brief: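 Diluted with 50% ethanol to A741 0.700 ± 0.02. A741 decrease read after 6 min against a 50% ethanol blank. % scavenged relative to a vehicle-plus-radical control. Quadruplicate.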

[5] = test system: MCF7; assay: Cytotoxicity against human MCF7 cells after 72 hrs by MTT assay; format: functional; settings: MCF7, 72 h; for CC50: read-out: LC50 (the source's name)
Method in brief: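 MCF-7 cells grown in EMEM with 10% foetal calf serum, 2 mM L-glutamine, 100 units/mL penicillin, 100 µg/mL streptomycin. Exposed to five concentrations between 0.01 and 100 μM for 72 h, 37 °C, humidified 5% CO2; MTT read-out. GI50, TGI, LC50 relative to untreated controls; ≥3 independent experiments in quadruplicate.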

[6] = test system: HT-29; assay: Cytotoxicity against human HT-29 cells after 72 hrs by MTT assay; format: functional; settings: HT-29, 72 h; method in brief: as §1
[7] = Cytotoxicity against human HTB-54 cells after 72 hrs by MTT assay; format: functional; settings: HTB-54, 72 h; for CC50: read-out: LC50 (the source's name); method in brief: as §1
[8] = Cytotoxicity against human BEAS2B cells after 72 hrs by MTT assay; format: cell-based, BEAS-2B; settings: for GI50 at 72 h: BEAS2B cells; for LC50 / TGI: beas-2b, 72 h; method in brief: as §2
[9] = test system: CCRF-CEM; assay: Cytotoxicity against human CCRF-CEM cells after 72 hrs by MTT assay; format: functional; method in brief: as §1
[10] = Antioxidant activity assessed as DPPH radical scavenging activity at 0.5 mg/ml after 180 mins; format: physicochemical; settings: 3 h
Method in brief: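 Compounds in absolute ethanol, serially diluted from 1 mg/mL, mixed 1:1 with […] in ethanol. Final range 0.016–0.5 mg/mL, 6 concentrations. Incubated at 37 °C in the dark, with decolourisation followed at 517 nm at several time intervals. % scavenged = (A vehicle control − A sample)/A control × 100. Quadruplicate; mean ± SD.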

SMILES | GI50 [1] | LC50 (concentration causing 50% net cell kill) [1] | TGI [1] | GI50 at 72 h [2] | LC50 [2] | TGI [2] | Activity [3] | inhibition (INH) [4] | GI50 [5] | TGI [5] | CC50 [5] | GI50 [6] | LC50 [6] | TGI [6] | GI50 [7] | TGI [7] | CC50 [7] | GI50 at 72 h [8] | LC50 [8] | TGI [8] | also measured
N#C[Se]c1ccc(NC(=O)Oc2ccc(Cl)cc2)cc1 | 6.4 µM | 57.9 µM | 18.7 µM | 5.6 µM | 59.8 µM | 19.9 µM | 37.6 µg/µL | > 25% | 6 µM | 26.3 µM | 63.6 µM | 11.8 µM | 68.7 µM | 40.3 µM | 13.8 µM | 41.4 µM | 69 µM | 9.3 µM | 68.7 µM | 38 µM | GI50 [9]: 18.3 µM; LC50 [9]: 71.8 µM; TGI [9]: 45.1 µM
CCCCOC(=O)Nc1ccc([Se]C#N)cc1 | 12.4 µM | 69.3 µM | 40.8 µM | 5.3 µM | 56.8 µM | 14.5 µM | 6.77 µg/µL | 12.6% | 6.6 µM | 20.2 µM | 59.7 µM | 8.1 µM | 63.7 µM | 31.3 µM | 17.2 µM | 43.4 µM | 69.5 µM | 5 µM | 54.5 µM | 12.2 µM | GI50 [9]: 6.5 µM; LC50 [9]: 63.5 µM; TGI [9]: 27.9 µM; inhibition (INH) [10]: 6.6%
CCCCOC(=O)Nc1ccc([Se][Se]c2ccc(NC(=O)OCCCC)cc2)cc1 | 28.6 µM | 76.4 µM | 52.5 µM | 7.2 µM | 63.1 µM | 26 µM | 2.67 µg/µL | 7.3% | 17.3 µM | 46.3 µM | 75.2 µM | 27.6 µM | 82.4 µM | 55 µM | 35.2 µM | 57.3 µM | 79.4 µM | 24.2 µM | 75 µM | 49.6 µM | GI50 [9]: 16.7 µM; LC50 [9]: 72.3 µM; TGI [9]: 44.5 µM; inhibition (INH) [10]: 36.1%
C=CCOC(=O)Nc1ccc([Se][Se]c2ccc(NC(=O)OCC=C)cc2)cc1 | 25 µM | 74.7 µM | 49.9 µM | 6.4 µM | 60.4 µM | 21.5 µM | 5.5 µg/µL | 10.9% | 20.8 µM | 47.2 µM | 73.6 µM | 25.9 µM | 79.5 µM | 52.7 µM | 29.8 µM | 56.6 µM | 83.3 µM | 14.3 µM | 71.4 µM | 42.9 µM | GI50 [9]: 4.6 µM; LC50 [9]: 46.9 µM; TGI [9]: 8.7 µM; inhibition (INH) [10]: 30%
CCCOC(=O)Nc1ccc([Se][Se]c2ccc(NC(=O)OCCC)cc2)cc1 | 18.4 µM | 71.5 µM | 45 µM | 7.2 µM | 62 µM | 24.5 µM | 14.5 µg/µL | 22.5% | 31.7 µM | 55.8 µM | 80 µM | 18.3 µM | 76.1 µM | 47.2 µM | 48.5 µM | 68.4 µM | 88.3 µM | 14.4 µM | 72.2 µM | 43.3 µM | GI50 [9]: 4.3 µM; LC50 [9]: 49.1 µM; TGI [9]: 8.8 µM; inhibition (INH) [10]: 52.4%
